Experimental data: ChEMBL document CHEMBL4038284, “Synthesis of novel quinoline-based 4,5-dihydro-1H-pyrazoles as potential anticancer, antifungal, antibacterial and antiprotozoal agents” (Eur J Med Chem, 2017)

Tests used:
Type in all cases: functional
CCRF-CEM = test: Growth inhibition of human CCRF-CEM cells incubated for 48 hrs by sulforhodamine B assay
Summary of the method: (§1)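 NCI 60-line screen. Cells in RPMI-1640 with 5% FBS and 2 mM L-glutamine, preincubated 24 h, then time-zero plates TCA-fixed. Compounds from DMSO stocks given at five final concentrations (100, 10, 1.0, 0.1, 0.01 µM) for 48 h at 37 °C, 5% CO2. Cells fixed with 10% TCA, SRB-stained, read at 515 nm. GI50 is the concentration giving 50% lower net protein increase versus control.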

HL-60(TB) = test: Growth inhibition of human HL-60(TB) cells incubated for 48 hrs by sulforhodamine B assay; conditions: HL-60, 48 h; summary of the method: as §1
K562 = test: Growth inhibition of human K562 cells incubated for 48 hrs by sulforhodamine B assay; conditions: K562, 48 h; summary of the method: as §1
RPMI-8226 = test: Growth inhibition of human RPMI8226 cells incubated for 48 hrs by sulforhodamine B assay; conditions: RPMI-8226, 48 h; summary of the method: as §1
HOP-62 = test: Growth inhibition of human HOP62 cells incubated for 48 hrs by sulforhodamine B assay; conditions: HOP-62, 48 h
Summary of the method: (§2)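 NCI five-dose SRB assay (100, 10, 1.0, 0.1, 0.01 µM) with 48 h exposure in RPMI-1640 with 5% FBS and 2 mM L-glutamine. Cells fixed with TCA and stained with SRB, read at 515 nm. GI50 is the concentration where [(Ti−Tz)/(C−Tz)]×100 = 50.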

NCI-H226 = test: Growth inhibition of human NCI-H226 cells incubated for 48 hrs by sulforhodamine B assay; conditions: NCI-H226, 48 h; summary of the method: as §1
NCI-H322M = test: Growth inhibition of human NCI-H322M cells incubated for 48 hrs by sulforhodamine B assay
Summary of the method: (§3)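 Five-dose NCI SRB assay at 100, 10, 1.0, 0.1 and 0.01 μM for 48 h at 37 °C, 5% CO2. Medium was RPMI-1640 with 5% FBS and 2 mM glutamine. Time-zero plates were TCA-fixed at compound addition, A515 read after SRB staining. GI50 was solved from [(Ti−Tz)/(C−Tz)]×100 = 50. Values beyond the tested range are given as > or <.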

COLO 205 = test: Growth inhibition of human COLO205 cells incubated for 48 hrs by sulforhodamine B assay; conditions: COLO 205, 48 h; summary of the method: as §2
HCC 2998 = test: Growth inhibition of human HCC2998 cells incubated for 48 hrs by sulforhodamine B assay; conditions: HCC 2998, 48 h; summary of the method: as §1
HCT-116 = test: Growth inhibition of human HCT116 cells incubated for 48 hrs by sulforhodamine B assay; conditions: HCT-116, 48 h; summary of the method: as §2
HT-29 = test: Growth inhibition of human HT-29 cells incubated for 48 hrs by sulforhodamine B assay; conditions: HT-29, 48 h; summary of the method: as §3
KM12 = test: Growth inhibition of human KM12 cells incubated for 48 hrs by sulforhodamine B assay; conditions: KM12, 48 h; summary of the method: as §3
SF-268 = test: Growth inhibition of human SF268 cells incubated for 48 hrs by sulforhodamine B assay; conditions: SF-268, 48 h; summary of the method: as §3
SF-539 = test: Growth inhibition of human SF539 cells incubated for 48 hrs by sulforhodamine B assay; conditions: SF-539, 48 h
Summary of the method: (§4)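 NCI-60 panel cells grown in RPMI-1640 with 5% FBS and 2 mM L-glutamine, preincubated 24 h at 37 °C/5% CO2. Time-zero plates were TCA-fixed at compound addition. DMSO stocks were diluted in medium and tested at five final concentrations (100, 10, 1.0, 0.1, 0.01 µM) for 48 h. Cells were TCA-fixed, stained with SRB and read at 515 nm. GI50 = 50% lower net protein increase versus control.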

U-251 = test: Growth inhibition of human U251 cells incubated for 48 hrs by sulforhodamine B assay; conditions: U-251, 48 h; summary of the method: as §4
Malme-3M = test: Growth inhibition of human MALME-3M cells incubated for 48 hrs by sulforhodamine B assay; summary of the method: as §3
SK-MEL-28 = test: Growth inhibition of human SK-MEL-28 cells incubated for 48 hrs by sulforhodamine B assay; conditions: SK-MEL-28, 48 h; summary of the method: as §4
SK-MEL-5 = test: Growth inhibition of human SK-MEL-5 cells incubated for 48 hrs by sulforhodamine B assay; conditions: SK-MEL-5, 48 h; summary of the method: as §1
UACC-62 = test: Growth inhibition of human UACC62 cells incubated for 48 hrs by sulforhodamine B assay; conditions: UACC-62, 48 h; summary of the method: as §1
IGROV-1 = test: Growth inhibition of human IGROV1 cells incubated for 48 hrs by sulforhodamine B assay; conditions: IGROV-1, 48 h; summary of the method: as §1
OVCAR-4 = test: Growth inhibition of human OVCAR4 cells incubated for 48 hrs by sulforhodamine B assay; conditions: OVCAR-4, 48 h; summary of the method: as §3
OVCAR-8 = test: Growth inhibition of human OVCAR8 cells incubated for 48 hrs by sulforhodamine B assay; conditions: OVCAR-8, 48 h; summary of the method: as §3
SK-OV-3 = test: Growth inhibition of human SKOV3 cells incubated for 48 hrs by sulforhodamine B assay; conditions: SK-OV-3, 48 h; summary of the method: as §1
786-0 = test: Growth inhibition of human 786-0 cells incubated for 48 hrs by sulforhodamine B assay; conditions: 786-0, 48 h; summary of the method: as §2
A498 = test: Growth inhibition of human A498 cells incubated for 48 hrs by sulforhodamine B assay; conditions: A498, 48 h; summary of the method: as §1
TK-10 = test: Growth inhibition of human TK10 cells incubated for 48 hrs by sulforhodamine B assay; conditions: TK-10, 48 h; summary of the method: as §1
UO-31 = test: Growth inhibition of human UO31 cells incubated for 48 hrs by sulforhodamine B assay; conditions: UO-31, 48 h; summary of the method: as §4
DU-145 = test: Growth inhibition of human DU145 cells incubated for 48 hrs by sulforhodamine B assay; conditions: DU-145, 48 h; summary of the method: as §2
MDA-MB-231 = test: Growth inhibition of human MDA-MB-231 cells incubated for 48 hrs by sulforhodamine B assay; conditions: MDA-MB-231, 48 h; summary of the method: as §3
T47D = test: Growth inhibition of human T47D cells incubated for 48 hrs by sulforhodamine B assay; summary of the method: as §4
[1] = read-out: LC50 (the source's name)

O=CN1N=C(c2ccc(Cl)cc2)CC1c1cccc(Nc2ccnc3cc(Cl)ccc23)c1 (stereo not given)
GI50 (CCRF-CEM): 1.42 µM
CC50 (CCRF-CEM; [1]): > 100 µM
GI50 (HL-60(TB)): 1.27 µM
CC50 (HL-60(TB); [1]): > 100 µM
GI50 (K562): 0.39 µM
CC50 (K562; [1]): > 100 µM
GI50 (RPMI-8226): 0.61 µM
CC50 (RPMI-8226; [1]): > 100 µM
GI50 (HOP-62): 1.21 µM
CC50 (HOP-62; [1]): 70 µM
GI50 (NCI-H226): 1.87 µM
CC50 (NCI-H226; [1]): > 100 µM
GI50 (NCI-H322M): 5.52 µM
CC50 (NCI-H322M; [1]): > 100 µM
GI50 (COLO 205): 1.43 µM
CC50 (COLO 205; [1]): 21.4 µM
GI50 (HCC 2998): 3.12 µM
CC50 (HCC 2998; [1]): > 100 µM
GI50 (HCT-116): 1.2 µM
LC50 (concentration killing 50% of cells) (HCT-116): 17.2 µM
GI50 (HT-29): 1.28 µM
LC50 (HT-29): 56.4 µM
GI50 (KM12): 1.22 µM
CC50 (KM12; [1]): > 100 µM
GI50 (SF-268): 2.73 µM
CC50 (SF-268; [1]): > 100 µM
GI50 (SF-539): 1.69 µM
CC50 (SF-539; [1]): 35.1 µM
GI50 (U-251): 2.47 µM
CC50 (U-251; [1]): 53.9 µM
GI50 (Malme-3M): 1.27 µM
CC50 (Malme-3M; [1]): 76.6 µM
GI50 (SK-MEL-28): 3.15 µM
CC50 (SK-MEL-28; [1]): > 100 µM
GI50 (SK-MEL-5): 0.54 µM
CC50 (SK-MEL-5; [1]): 5.05 µM
GI50 (UACC-62): 1.14 µM
CC50 (UACC-62; [1]): 87.8 µM
GI50 (IGROV-1): 1.44 µM
CC50 (IGROV-1; [1]): > 100 µM
GI50 (OVCAR-4): 0.64 µM
CC50 (OVCAR-4; [1]): 79.8 µM
GI50 (OVCAR-8): 1.92 µM
LC50 (concentration causing 50% net cell kill) (OVCAR-8): > 100 µM
GI50 (SK-OV-3): 2.9 µM
CC50 (SK-OV-3; [1]): > 100 µM
GI50 (786-0): 2.96 µM
LC50 (786-0): 62.7 µM
GI50 (A498): 0.98 µM
CC50 (A498; [1]): > 100 µM
GI50 (TK-10): 2.34 µM
CC50 (TK-10; [1]): > 100 µM
GI50 (UO-31): 1.7 µM
CC50 (UO-31; [1]): > 100 µM
GI50 (DU-145): 2.8 µM
CC50 (DU-145; [1]): > 100 µM
GI50 (MDA-MB-231): 2.74 µM
CC50 (MDA-MB-231; [1]): > 100 µM
GI50 (T47D): 0.82 µM
CC50 (T47D; [1]): > 100 µM
